We go through 7 compounds from ChEMBL document CHEMBL2016452, “Flavones and structurally related 4-chromenones inhibit carbonic anhydrases by a different mechanism of action compared to coumarins” (Bioorg Med Chem Lett, 2012).

Molecules are shown by their SMILES.

For test [1], the target named is T1, Carbonic anhydrase 12 (Homo sapiens, UniProt O43570). The experiment in a line: Inhibition of transmembrane tumor-associated human carbonic anhydrase 12 preincubated for 15 mins by stopped flow CO2 hydration assay. The essentials:
(§1)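 Stopped-flow CO2 hydration, with phenol red 0.2 mM as indicator at 557 nm. Buffer 20 mM Hepes pH 7.5 with 20 mM NaClO4. Initial rates measured over 10–100 s, with uncatalyzed rate subtracted. Inhibitor stock 0.1 mM in water, diluted with assay buffer. Enzyme and inhibitor preincubated 15 min at room temperature. KI by non-linear least squares, mean of at least three determinations.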

Test [2] deals with T1, Carbonic anhydrase 12. Put plainly: Inhibition of transmembrane tumor-associated human carbonic anhydrase 12 preincubated for 12 hrs by stopped flow CO2 hydration assay. In outline: (§2)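 Stopped-flow CO2 hydration, with phenol red 0.2 mM as indicator read at 557 nm. Buffer 20 mM Hepes pH 7.5 with 20 mM NaClO4 for ionic strength. Initial rates followed for 10–100 s, with uncatalyzed rates subtracted. Inhibitor stock 0.1 mM in water, diluted in assay buffer. Enzyme and inhibitor preincubated 12 h at 4 °C. KI by non-linear least squares, mean of at least three determinations.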

The target of test [3] is T2, Carbonic anhydrase 9 (Homo sapiens, UniProt Q16790). The experiment in a line: Inhibition of transmembrane tumor-associated human carbonic anhydrase 9 preincubated for 15 mins by stopped flow CO2 hydration assay. In outline:
as §1

Test [4] deals with T3, Carbonic anhydrase 1 (Homo sapiens, UniProt P00915). The experiment in a line: Inhibition of cytosolic human carbonic anhydrase 1 preincubated for 15 mins by stopped flow CO2 hydration assay.
T3 sequence (P00915 whole entry): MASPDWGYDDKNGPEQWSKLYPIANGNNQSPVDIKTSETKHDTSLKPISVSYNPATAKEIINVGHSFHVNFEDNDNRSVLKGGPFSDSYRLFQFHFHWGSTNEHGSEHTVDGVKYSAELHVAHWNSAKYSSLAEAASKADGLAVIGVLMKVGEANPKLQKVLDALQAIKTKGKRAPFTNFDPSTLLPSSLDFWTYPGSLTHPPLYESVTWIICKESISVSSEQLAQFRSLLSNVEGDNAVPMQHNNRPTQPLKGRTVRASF
In test [5] the target is T4, Carbonic anhydrase 2 (Homo sapiens, UniProt P00918). Put plainly: Inhibition of cytosolic human carbonic anhydrase 2 preincubated for 12 hrs by stopped flow CO2 hydration assay. The essentials:
as §2

Test [6] deals with T3, Carbonic anhydrase 1. Put plainly: Inhibition of cytosolic human carbonic anhydrase 1 preincubated for 12 hrs by stopped flow CO2 hydration assay. In outline: as §2
Test [7] concerns the target T4, Carbonic anhydrase 2. Put plainly: Inhibition of cytosolic human carbonic anhydrase 2 preincubated for 15 mins by stopped flow CO2 hydration assay.
Test [8] concerns the target T2, Carbonic anhydrase 9. Put plainly: Inhibition of transmembrane tumor-associated human carbonic anhydrase 9 preincubated for 12 hrs by stopped flow CO2 hydration assay. The essentials:
as §2

Test [9] concerns the target T5, Carbonic anhydrase 15 (Mus musculus, UniProt Q99N23).
T5 sequence (Q99N23 whole entry): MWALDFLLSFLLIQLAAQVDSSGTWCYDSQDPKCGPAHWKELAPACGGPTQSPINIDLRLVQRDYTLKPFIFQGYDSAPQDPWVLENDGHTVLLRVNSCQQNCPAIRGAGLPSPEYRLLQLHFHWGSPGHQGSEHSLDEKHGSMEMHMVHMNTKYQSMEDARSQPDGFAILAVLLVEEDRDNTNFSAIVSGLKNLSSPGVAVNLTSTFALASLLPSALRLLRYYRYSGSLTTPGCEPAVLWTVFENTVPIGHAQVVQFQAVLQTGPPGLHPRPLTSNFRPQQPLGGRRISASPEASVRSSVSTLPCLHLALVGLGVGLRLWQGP
The experiment in a line: Inhibition of mouse carbonic anhydrase 15 preincubated for 15 mins by stopped flow CO2 hydration assay. The essentials:
as §1

The target of test [10] is Carbonic anhydrase 5A, mitochondrial (Homo sapiens, UniProt P35218). Put plainly: Inhibition of human carbonic anhydrase 5a preincubated for 15 mins by stopped flow CO2 hydration assay.
Chain of Carbonic anhydrase 5A, mitochondrial (P35218 whole entry): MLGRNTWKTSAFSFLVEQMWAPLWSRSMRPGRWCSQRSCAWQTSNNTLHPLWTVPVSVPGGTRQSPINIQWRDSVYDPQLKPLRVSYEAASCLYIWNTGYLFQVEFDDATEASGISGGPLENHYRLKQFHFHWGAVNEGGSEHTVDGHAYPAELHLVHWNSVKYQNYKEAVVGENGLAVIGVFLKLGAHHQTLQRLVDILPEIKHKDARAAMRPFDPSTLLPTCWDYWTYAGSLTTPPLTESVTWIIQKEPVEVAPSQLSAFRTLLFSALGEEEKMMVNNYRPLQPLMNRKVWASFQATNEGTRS
Test [11] concerns the target Carbonic anhydrase 7 (Homo sapiens, UniProt P43166). Put plainly: Inhibition of human carbonic anhydrase 7 preincubated for 15 mins by stopped flow CO2 hydration assay. The essentials:
as §1

The target of test [12] is Carbonic anhydrase 6 (Homo sapiens, UniProt P23280). Put plainly: Inhibition of human carbonic anhydrase 6 preincubated for 15 mins by stopped flow CO2 hydration assay.
Chain of Carbonic anhydrase 6 (P23280 whole entry): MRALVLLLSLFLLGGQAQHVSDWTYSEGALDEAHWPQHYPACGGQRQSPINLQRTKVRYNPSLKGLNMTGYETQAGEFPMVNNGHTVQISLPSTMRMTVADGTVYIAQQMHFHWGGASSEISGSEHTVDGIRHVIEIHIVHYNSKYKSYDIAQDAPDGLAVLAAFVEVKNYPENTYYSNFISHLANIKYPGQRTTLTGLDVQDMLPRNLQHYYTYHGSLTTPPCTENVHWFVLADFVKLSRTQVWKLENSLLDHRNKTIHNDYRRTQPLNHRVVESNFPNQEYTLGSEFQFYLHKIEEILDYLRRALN
Test [13] concerns the target Carbonic anhydrase 5B, mitochondrial (Homo sapiens, UniProt Q9Y2D0). Put plainly: Inhibition of human carbonic anhydrase 5b preincubated for 15 mins by stopped flow CO2 hydration assay.
Test [14] addresses Carbonic anhydrase 4 (Homo sapiens, UniProt P22748). The experiment in a line: Inhibition of human carbonic anhydrase 4 preincubated for 15 mins by stopped flow CO2 hydration assay.
Test [15] deals with Carbonic anhydrase 14 (Homo sapiens, UniProt Q9ULX7). The experiment in a line: Inhibition of human carbonic anhydrase 14 preincubated for 15 mins by stopped flow CO2 hydration assay.
Chain of Carbonic anhydrase 14 (Q9ULX7 whole entry): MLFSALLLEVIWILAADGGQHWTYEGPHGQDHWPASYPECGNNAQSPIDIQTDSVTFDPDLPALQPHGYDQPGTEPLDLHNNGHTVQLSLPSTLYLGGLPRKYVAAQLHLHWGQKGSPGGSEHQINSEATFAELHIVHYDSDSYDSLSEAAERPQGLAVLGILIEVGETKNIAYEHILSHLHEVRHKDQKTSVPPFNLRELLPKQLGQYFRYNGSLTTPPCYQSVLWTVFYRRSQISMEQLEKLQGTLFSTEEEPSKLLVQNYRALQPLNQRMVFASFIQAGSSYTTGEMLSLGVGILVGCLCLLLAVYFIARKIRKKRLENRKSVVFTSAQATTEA
Test [16] has as its target Carbonic anhydrase 13 (Homo sapiens, UniProt Q8N1Q1). The experiment in a line: Inhibition of human carbonic anhydrase 13 preincubated for 15 mins by stopped flow CO2 hydration assay.
Test [17] addresses Carbonic anhydrase 3 (Homo sapiens, UniProt P07451). The experiment in a line: Inhibition of human carbonic anhydrase 3 preincubated for 15 mins by stopped flow CO2 hydration assay.

T1 sequence (O43570 whole entry): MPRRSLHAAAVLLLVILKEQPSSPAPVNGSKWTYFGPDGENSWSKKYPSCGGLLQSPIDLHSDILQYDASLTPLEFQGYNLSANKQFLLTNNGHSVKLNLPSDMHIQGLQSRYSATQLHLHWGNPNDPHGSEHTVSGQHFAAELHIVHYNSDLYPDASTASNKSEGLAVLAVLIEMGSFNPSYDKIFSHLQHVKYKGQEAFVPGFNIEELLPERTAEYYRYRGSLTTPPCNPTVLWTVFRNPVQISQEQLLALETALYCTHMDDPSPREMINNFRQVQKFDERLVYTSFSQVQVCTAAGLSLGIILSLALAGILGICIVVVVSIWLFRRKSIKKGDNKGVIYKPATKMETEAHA
Chain of Carbonic anhydrase 7 (P43166 whole entry): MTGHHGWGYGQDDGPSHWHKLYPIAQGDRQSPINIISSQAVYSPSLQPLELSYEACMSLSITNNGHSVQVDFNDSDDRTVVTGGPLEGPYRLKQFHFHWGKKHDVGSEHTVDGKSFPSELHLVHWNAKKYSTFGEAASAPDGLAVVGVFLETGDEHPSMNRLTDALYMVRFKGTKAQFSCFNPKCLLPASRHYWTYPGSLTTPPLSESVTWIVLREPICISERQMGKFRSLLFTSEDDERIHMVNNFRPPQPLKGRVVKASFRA
Chain of Carbonic anhydrase 5B, mitochondrial (Q9Y2D0 whole entry): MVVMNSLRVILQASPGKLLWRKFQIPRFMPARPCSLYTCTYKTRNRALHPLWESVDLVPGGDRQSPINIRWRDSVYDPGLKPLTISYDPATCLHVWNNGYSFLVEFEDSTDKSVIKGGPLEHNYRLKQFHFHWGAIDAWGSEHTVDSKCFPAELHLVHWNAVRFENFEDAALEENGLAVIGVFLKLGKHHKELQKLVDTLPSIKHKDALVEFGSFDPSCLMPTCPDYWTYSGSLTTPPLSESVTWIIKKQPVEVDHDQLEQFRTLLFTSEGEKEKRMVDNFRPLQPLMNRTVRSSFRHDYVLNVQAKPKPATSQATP
Chain of Carbonic anhydrase 13 (Q8N1Q1 whole entry): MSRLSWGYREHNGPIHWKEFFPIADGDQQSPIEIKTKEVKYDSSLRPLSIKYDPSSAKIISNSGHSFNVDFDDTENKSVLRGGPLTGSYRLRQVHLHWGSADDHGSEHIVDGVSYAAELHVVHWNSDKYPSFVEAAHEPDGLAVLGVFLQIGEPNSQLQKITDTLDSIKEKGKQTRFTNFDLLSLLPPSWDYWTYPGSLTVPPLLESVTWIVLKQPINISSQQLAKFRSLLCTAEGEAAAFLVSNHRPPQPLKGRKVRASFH
Chain of Carbonic anhydrase 3 (P07451 whole entry): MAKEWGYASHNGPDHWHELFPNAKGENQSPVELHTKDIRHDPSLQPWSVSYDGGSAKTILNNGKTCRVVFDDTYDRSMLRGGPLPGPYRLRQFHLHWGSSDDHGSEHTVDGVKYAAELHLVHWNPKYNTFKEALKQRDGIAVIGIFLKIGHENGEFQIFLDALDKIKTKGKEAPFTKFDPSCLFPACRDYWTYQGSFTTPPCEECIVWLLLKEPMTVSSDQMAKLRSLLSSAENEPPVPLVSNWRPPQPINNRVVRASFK
Chain of Carbonic anhydrase 4 (P22748 whole entry): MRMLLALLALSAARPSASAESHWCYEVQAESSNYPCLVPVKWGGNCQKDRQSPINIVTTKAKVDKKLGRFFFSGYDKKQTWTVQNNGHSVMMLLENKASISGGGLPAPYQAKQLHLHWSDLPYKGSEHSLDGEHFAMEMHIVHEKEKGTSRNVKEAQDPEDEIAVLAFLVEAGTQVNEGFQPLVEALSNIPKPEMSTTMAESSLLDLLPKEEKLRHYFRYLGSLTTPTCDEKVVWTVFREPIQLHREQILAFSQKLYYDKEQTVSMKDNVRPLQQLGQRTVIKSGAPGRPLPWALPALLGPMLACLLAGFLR

In the case of `O=c1cc(-c2ccccc2)oc2cc(O)ccc12` [7-HYDROXYFLAVONE], the Ki worked out at 8.4 µM in test [1]; 8.51 µM in test [2]; 4.92 µM in test [3]; 3.37 µM in test [4]; 2.32 µM in test [5]; 3.43 µM in test [6]. The inhibition constant (Ki) turned out to be 2.24 µM in test [7] and 4.85 µM in test [8].

Regarding `O=c1cc(-c2ccccc2)oc2ccccc12` [FLAVONE], the inhibition constant (Ki) in [1] amounted to 7.22 µM; in test [2] it was 7.33 µM; in test [3], 4.13 µM; in test [4], 1.89 µM; in [5], 8.8 µM; in [6], 1.88 µM. For the same compound, the figures for the inhibition constant (Ki) in test [7] and in test [8] were 8.71 µM and 4.22 µM, respectively.

`Oc1ccc(C=Cc2cc(O)cc(O)c2)cc1` (mixture of isomers): the Ki in test [1] was found to be 8.13 µM; in [3] it was 9.53 µM; in test [9], 2.57 µM; in [10], 2.86 µM; in [11], 8.98 µM; in [12], 8.63 µM. Also, the inhibition constant (Ki) is 3.24 µM in [13]; 1.75 µM in test [7]; 4.01 µM in [14]; 1.95 µM in test [15]; 8.25 µM in test [16]; 6.75 µM in [17].

As for `COc1ccc(-c2c(N)oc3ccc(Cl)cc3c2=O)cc1`, the Ki came to 6.49 µM in [1], 2.41 µM in [3], 1.65 µM in test [9] and 6.75 µM in [11].

Turning to `O=c1cc(-c2ccccc2)oc2cc(O)cc(O)c12` [CHRYSIN], the inhibition constant (Ki) in test [1] is 8.96 µM; in test [2] it was 9.07 µM; in [3] it was 2.65 µM; in test [4] it was 5.49 µM; in test [5] it was 4.31 µM; in test [6], 5.42 µM. Also, the values for the Ki in test [7] and in test [8] were 4.38 µM and 2.71 µM, respectively.

Turning to `O=c1c(O)c(-c2ccccc2)oc2ccccc12` [FLAVONOL], the Ki was 6.59 µM in test [1]; 6.65 µM in [2]; 5.54 µM in [3]; 5.21 µM in test [4]; 9.2 µM in [5]; 5.1 µM in test [6]. Further, the Ki in test [7] was found to be 9.3 µM; in test [8], 5.63 µM.

As for `Nc1oc2ccc(Cl)cc2c(=O)c1-c1ccc(Cl)cc1`, the inhibitory constant (Ki) is 9.31 µM in test [1], 3.4 µM in test [3], 3.75 µM in test [9] and 7.95 µM in test [11].
